Results published in ChEMBL document CHEMBL5357066, “Development of Novel Membrane Disrupting Lipoguanidine Compounds Sensitizing Gram-Negative Bacteria to Antibiotics” (ACS Med Chem Lett, 2024).
In brackets after ≈: the same amount, converted by molar mass.

How the values were obtained:
[1] = test system: Enterococcus faecalis; assay: Antibacterial activity against vancomycin resistant Enterococcus faecalis NCTC 12201 assessed as bacterial growth inhibition incubated for overnight by microbroth dilution method; type: functional
Method in brief: (§1)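 Microbroth dilution in Tryptic Soy Broth. DMSO stocks were diluted in TSB as 2-fold series. Overnight TSB cultures were back-diluted to OD 0.01 and mixed 1:1 with compound. Incubation was overnight at 37 °C. MIC is the lowest concentration with no visible growth (<0.1 OD600). DMSO at equivalent concentrations was checked.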

[2] = test system: Staphylococcus aureus; assay: Antibacterial activity against methicillin sensitive Staphylococcus aureus 1199B assessed as bacterial growth inhibition incubated for overnight by microbroth dilution method; type: functional; method in brief: as §1
[3] = test system: Acinetobacter baumannii; assay: Synergistic antibacterial activity against Acinetobacter baumannii AYE assessed as bacterial growth inhibition incubated for overnight in presence of PBMN by microbroth dilution method relative to control; type: functional
Method in brief: (§2)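 Adapted broth microdilution in TSB. The test compound was in a 2-fold dilution series, with PMBN added at a fixed 30 µg/mL. Bacteria at OD 0.02 were added, and plates were incubated overnight at 37 °C. Growth/no growth was read as for the MIC (<0.1 OD600).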

[4] = test system: Escherichia coli; assay: Antibacterial activity against Escherichia coli NCTC 12923 assessed as bacterial growth inhibition incubated for overnight by microbroth dilution method; type: functional
Method in brief: (§3)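 Broth microdilution in Tryptic Soy Broth. DMSO stocks were diluted in TSB as 2-fold series. Overnight TSB cultures were back-diluted to OD 0.01 and mixed 1:1 with compound. Incubation was overnight at 37 °C. MIC was the lowest concentration without visible growth (<0.1 OD600). DMSO vehicle was checked at equivalent concentrations.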

[5] = test system: Pseudomonas aeruginosa; assay: Synergistic antibacterial activity against Pseudomonas aeruginosa NCTC 13437 assessed as bacterial growth inhibition incubated for overnight in presence of PBMN by microbroth dilution method relative to control; type: functional; method in brief: as §2
[6] = test system: Acinetobacter baumannii; assay: Synergistic antibacterial activity against Acinetobacter baumannii AYE assessed as rifampicin MIC at <=0.25 times MIC incubated for overnight by microbroth dilution checkerboard assay; type: functional
Method in brief: (§4)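 Checkerboard microdilution under MIC conditions (TSB, overnight, 37 °C). Two-fold series of each agent were combined on one plate before bacteria were added, and single-agent MICs were measured on the same plate. FIC = sum of combination MIC/alone MIC for each agent, taken from the most synergistic well. Three independent repeats, mean ± SD. ≤0.5 was taken as strong synergy and 0.5–<1 as weak.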

[7] = test system: Enterococcus faecium; assay: Antibacterial activity against vancomycin resistant Enterococcus faecium NCTC 12204 assessed as bacterial growth inhibition incubated for overnight by microbroth dilution method; type: functional; method in brief: as §1
[8] = test system: Klebsiella pneumoniae; assay: Synergistic antibacterial activity against […] Klebsiella pneumoniae M6 assessed as rifampicin MIC at <=0.25 times MIC incubated for overnight by microbroth dilution checkerboard assay; type: functional
Method in brief: (§5)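 Checkerboard run under the MIC conditions (TSB, overnight, 37 °C). Antibiotic and lipoguanidine 2-fold series were combined on one plate before bacteria were added. Growth/no-growth was scored as for the MIC (<0.1 OD600). Single-agent MICs were measured on the same plates. Three independent repeats were done.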

[9] = test system: Klebsiella pneumoniae; assay: Synergistic antibacterial activity against Klebsiella pneumoniae NCTC 13368 assessed as bacterial growth inhibition incubated for overnight in presence of PBMN by microbroth dilution method relative to control; type: functional; method in brief: as §2
[10] = test system: Acinetobacter baumannii; assay: Synergistic antibacterial activity against Acinetobacter baumannii AYE assessed as fold change in rifampicin MIC at <=0.25 times MIC incubated for overnight by microbroth dilution checkerboard assay relative to rifampicin alone; type: functional; method in brief: as §4
[11] = test system: Pseudomonas aeruginosa; assay: Antibacterial activity against Pseudomonas aeruginosa NCTC 13437 assessed as bacterial growth inhibition incubated for overnight by microbroth dilution method; type: functional; method in brief: as §3
[12] = test system: Pseudomonas aeruginosa; assay: Synergistic antibacterial activity against Pseudomonas aeruginosa PAO1 assessed as fold change in rifampicin MIC at <=0.25 times MIC incubated for overnight by microbroth dilution checkerboard assay relative to rifampicin alone; type: functional
Method in brief: (§6)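 Checkerboard microdilution in Tryptic Soy Broth, run like the MIC assay. Overnight TSB cultures were back-diluted to OD 0.01 and added 1:1 to the combined two-fold series of both agents, then incubated overnight at 37 °C. Growth/no-growth was called at <0.1 OD600. MICs alone were read on the same plates. FIC index came from the most synergistic well; three independent repeats, mean ± SD.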

[13] = test system: Klebsiella pneumoniae; assay: Antibacterial activity against ESBL Klebsiella pneumoniae NCTC 13368 assessed as bacterial growth inhibition incubated for overnight by microbroth dilution method
[14] = test system: Staphylococcus aureus; assay: Antibacterial activity against methicillin sensitive Staphylococcus aureus ATCC 9144 assessed as bacterial growth inhibition incubated for overnight by microbroth dilution method; type: functional; method in brief: as §1
[15] = test system: Staphylococcus aureus; assay: Antibacterial activity against methicillin resistant Staphylococcus aureus NCTC 13616 assessed as bacterial growth inhibition incubated for overnight by microbroth dilution method; type: functional; method in brief: as §1
[16] = test system: Acinetobacter baumannii; assay: Synergistic antibacterial activity against Acinetobacter baumannii ATCC 17978 assessed as rifampicin MIC at <=0.25 times MIC incubated for overnight by microbroth dilution checkerboard assay; type: functional; method in brief: as §4
[17] = test system: Enterococcus faecalis; assay: Antibacterial activity against vancomycin sensitive Enterococcus faecalis NCTC 775 assessed as bacterial growth inhibition incubated for overnight by microbroth dilution method
[18] = test system: Acinetobacter baumannii; assay: Synergistic antibacterial activity against Acinetobacter baumannii ATCC 17978 assessed as fold change in rifampicin MIC at <=0.25 times MIC incubated for overnight by microbroth dilution checkerboard assay relative to rifampicin alone; type: functional; method in brief: as §4
[19] = test system: Acinetobacter baumannii; assay: Synergistic antibacterial activity against Acinetobacter baumannii ATCC 17978 assessed as bacterial growth inhibition incubated for overnight in presence of PBMN by microbroth dilution method relative to control; type: functional; method in brief: as §2
[20] = test system: Pseudomonas aeruginosa; assay: Synergistic antibacterial activity against Pseudomonas aeruginosa PAO1 assessed as rifampicin MIC at <=0.25 times MIC incubated for overnight by microbroth dilution checkerboard assay; type: functional; method in brief: as §6
[21] = test system: Klebsiella pneumoniae; assay: Antibacterial activity against Klebsiella pneumoniae M6 assessed as bacterial growth inhibition incubated for overnight by microbroth dilution method
[22] = test system: Acinetobacter baumannii; assay: Antibacterial activity against Acinetobacter baumannii ATCC 17978 assessed as bacterial growth inhibition incubated for overnight by microbroth dilution method; type: functional; method in brief: as §3
[23] = test system: Klebsiella pneumoniae; assay: Synergistic antibacterial activity against Klebsiella pneumoniae M6 assessed as bacterial growth inhibition incubated for overnight in presence of PBMN by microbroth dilution method relative to control; type: functional; method in brief: as §2
[24] = test system: Klebsiella pneumoniae; assay: Synergistic antibacterial activity against Klebsiella pneumoniae NCTC 13368 assessed as fold change in rifampicin MIC at <=0.25 times MIC incubated for overnight by microbroth dilution checkerboard assay relative to rifampicin alone; type: functional; method in brief: as §5
[25] = test system: Pseudomonas aeruginosa; assay: Synergistic antibacterial activity against Pseudomonas aeruginosa NCTC 13437 assessed as rifampicin MIC at <=0.25 times MIC incubated for overnight by microbroth dilution checkerboard assay; type: functional; method in brief: as §6
[26] = test system: Escherichia coli; assay: Synergistic antibacterial activity against Escherichia coli NCTC 12923 assessed as fold change in rifampicin MIC at <=0.25 times MIC incubated for overnight by microbroth dilution checkerboard assay relative to rifampicin alone; type: functional; method in brief: as §4
[27] = test system: Pseudomonas aeruginosa; assay: Synergistic antibacterial activity against Pseudomonas aeruginosa NCTC 13437 assessed as fold change in rifampicin MIC at <=0.25 times MIC incubated for overnight by microbroth dilution checkerboard assay relative to rifampicin alone; type: functional; method in brief: as §6
[28] = test system: Escherichia coli; assay: Synergistic antibacterial activity against Escherichia coli NCTC 12923 assessed as rifampicin MIC at <=0.25 times MIC incubated for overnight by microbroth dilution checkerboard assay; type: functional; method in brief: as §4
[29] = test system: Klebsiella pneumoniae; assay: Synergistic antibacterial activity against Klebsiella pneumoniae NCTC 13368 assessed as rifampicin MIC at <=0.25 times MIC incubated for overnight by microbroth dilution checkerboard assay; type: functional; method in brief: as §4
[30] = test system: Escherichia coli; assay: Synergistic antibacterial activity against Escherichia coli NCTC 12923 assessed as bacterial growth inhibition incubated for overnight in presence of PBMN by microbroth dilution method relative to control; type: functional; method in brief: as §2
[31] = test system: Pseudomonas aeruginosa; assay: Antibacterial activity against Pseudomonas aeruginosa PAO1 assessed as bacterial growth inhibition incubated for overnight by microbroth dilution method; type: functional; method in brief: as §3
[32] = test system: Acinetobacter baumannii; assay: Antibacterial activity against Acinetobacter baumannii AYE assessed as bacterial growth inhibition incubated for overnight by microbroth dilution method; type: functional; method in brief: as §3
[33] = test system: Pseudomonas aeruginosa; assay: Synergistic antibacterial activity against Pseudomonas aeruginosa PAO1 assessed as bacterial growth inhibition incubated for overnight in presence of […] by microbroth dilution method relative to control; type: functional
Method in brief: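 Fixed-concentration combination MIC in TSB. The first agent was set in a two-fold dilution series (100 µL/well), then 50 µL/well of the second agent at a fixed concentration was added; PMBN was fixed at 30 µg/mL. Bacteria at OD 0.02 (50 µL) went into 150 µL of compounds, overnight at 37 °C. MIC was the lowest concentration without visible growth (<0.1 OD600).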

[34] = test system: Staphylococcus aureus; assay: Antibacterial activity against methicillin resistant Staphylococcus aureus USA 300 assessed as bacterial growth inhibition incubated for overnight by microbroth dilution method; type: functional; method in brief: as §1

In the case of CCCCC/C=C\C/C=C\CCCCCCCCNC(=N)NCCCCCCCCN, the MIC [1] was 4 µg/mL (≈ 9.2 µM), the MIC [2] was 4 µg/mL (≈ 9.2 µM) and the “inhibition (INH)” value [3] was less than 20%. The MIC [4] was 8 µg/mL (≈ 18.4 µM), the “inhibition (INH)” value [5] was less than 20% and the MIC [6] was 2 µg/mL. For the same compound, the MIC [7] was 4 µg/mL (≈ 9.2 µM), the MIC [8] was 4 µg/mL and the “inhibition (INH)” value [9] was less than 20%. For the same compound, the “fold change (FC)” value [10] was “>=4”, the MIC [11] was greater than 128 µg/mL and the “fold change (FC)” value [12] was 0. The MIC [13] was 32 µg/mL (≈ 73.6 µM), the MIC [14] was 2 µg/mL (≈ 4.6 µM) and the MIC [15] was 4 µg/mL (≈ 9.2 µM). The MIC [16] was no more than 0.125 µg/mL, the MIC [17] was 8 µg/mL (≈ 18.4 µM) and the “fold change (FC)” value [18] was 0. The “inhibition (INH)” value [19] was less than 20%, the MIC [20] was 16 µg/mL and the MIC [21] was 16 µg/mL (≈ 36.8 µM). For the same compound, the MIC [22] was 8 µg/mL (≈ 18.4 µM), the “inhibition (INH)” value [23] was less than 20% and the “fold change (FC)” value [24] was “>=4”. For the same compound, the MIC [25] was 16 µg/mL, the “fold change (FC)” value [26] was 0 and the “fold change (FC)” value [27] was 0. For the same compound, the MIC [28] was 8 µg/mL, the MIC [29] was 8 µg/mL and the “inhibition (INH)” value [30] was less than 20%. The MIC [31] was greater than 128 µg/mL, the MIC [32] was 16 µg/mL (≈ 36.8 µM) and the “inhibition (INH)” value [33] was less than 20%. The MIC [34] was 2 µg/mL (≈ 4.6 µM).
